A short description of data set [1]: Plasma concentration in Swiss mouse at 50 mg/kg, po administered as single dose for 16 hrs. Set-up: dose 50 mg/kg, route oral. Type of data set: ADME, organism-based. The gist of the method: (§1)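 Nonfasted male Swiss outbred mice, 23-33 g, fed ad libitum. Single oral gavage as a suspension in 0.5% CMC, 0.5% benzyl alcohol, 0.4% Tween-80. One cardiac-puncture blood sample per mouse per time point. Plasma analysed by LC-MS/MS after acetonitrile precipitation, with diazepam as internal standard and a plasma calibration curve. PK parameters taken from mean concentration-time profiles.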

The subject of data set [2] is Mus musculus. Nature of the data set: Toxicity in Swiss mouse at 50 mg/kg, po administered as single dose. Type of data set: organism-based. Set-up: dose 50 mg/kg, route oral. The settings on record: in vivo. The gist of the method: (§2)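 Nonfasted male Swiss outbred mice, 23-33 g, given a single oral gavage dose suspended in 0.5% CMC/0.5% benzyl alcohol/0.4% Tween-80, then watched for adverse reactions over the plasma sampling period.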

The nature of data set [3]: Half life in Swiss mouse at 50 mg/kg, po administered as single dose. More on the design: dose 50 mg/kg, route oral. The note with it: in vivo. The class given is ADME, organism-based. The gist of the method: as §1
For data set [4], the system named is Plasmodium berghei. Nature of the data set: (§3) Antimalarial activity as reduced growth at day 5 in Plasmodium berghei NK65 infected BALB/c mice (Mus musculus) at 50 mg/kg peroral dose over 4 days. The note with it: route oral. Set-up: scale not given: the % may be the effect or the level left. The class given is functional. The gist of the method: (§4)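 Female BALB/c mice, 8-10 weeks old, infected ip with 2 × 10^7 infected erythrocytes 24 h before the first dose; ≥0.1% parasitemia confirmed first. Dosing by oral gavage in 0.5% CMC/0.4% Tween-80/0.5% benzyl alcohol, once daily (n = 3) or twice daily (n = 5) on days 1-4, with vehicle controls. Parasitemia counted daily from Wright-Giemsa thin tail-blood smears; suppression reported on day 5.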

The subject of data set [5] is Mus musculus. The experiment in a line: Plasma concentration in Swiss mouse at 50 mg/kg, po administered as single dose. Type of data set: ADME, organism-based. Set-up: dose 50 mg/kg, route oral. The note with it: in vivo. The gist of the method:
as §1

The test system of data set [6] is Mus musculus. The experiment in a line: Plasma concentration in Swiss mouse at 20 mg/kg, po administered as single dose. The class given is ADME, organism-based. Set-up: dose 20 mg/kg, route oral. The settings on record: in vivo. The method in brief:
as §1

In data set [7] the test system is Mus musculus. The experiment in a line: Toxicity in Plasmodium berghei NK65 infected BALB/c mice (Mus musculus) at 50 mg/kg, perorally qd for 4 days measured on day 5 postinfection. Type of data set: organism-based. More on the design: dose 50 mg/kg, route oral. The note with it: in vivo, po, 96 h. The method in brief: (§5)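 P. berghei-infected female BALB/c mice dosed by oral gavage in 0.5% CMC/0.4% Tween-80/0.5% benzyl alcohol. Tail bleeds and body weighing done daily. Animals monitored for ill effects and euthanized when the no-drug controls lost 20% of their pre-infection body weight.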

Data set [8] has as its system Liver microsomes. The note with it: human, 1 µM.
For data set [9], the system named is Plasmodium berghei. The data set is described as §3. Type of data set: functional. Set-up: scale not given: the % may be the effect or the level left. The settings on record: route oral. The method in brief:
as §4
The source holds these as a separate data set.

The subject of data set [10] is Liver microsomes. The note with it: human, 1 µM. This is another data set of the same source.
Data set [11] concerns Mus musculus. Nature of the data set: Toxicity in Swiss mouse at 20 mg/kg, po administered as single dose. The note with it: in vivo. Type of data set: organism-based. More on the design: dose 20 mg/kg, route oral. The gist of the method: as §2
Data set [12] has as its system Mus musculus. Nature of the data set: Toxicity in Plasmodium berghei NK65 infected BALB/c mice (Mus musculus) at 50 mg/kg, perorally bid for 4 days measured on day 5 postinfection. The class given is organism-based. More on the design: dose 50 mg/kg, route oral. The note with it: in vivo, po, 96 h. The gist of the method:
as §5

Data set [13] deals with Mus musculus. Nature of the data set: Toxicity in Plasmodium berghei NK65 infected BALB/c mice (Mus musculus) at 100 mg/kg, perorally administered every 4 hrs x 10 doses followed by every 6 hrs x 6 doses schedule. The class given is organism-based. Set-up: dose 100 mg/kg, route oral. The settings on record: in vivo, po. The gist of the method:
as §5

The test system of data set [14] is Plasmodium berghei. Nature of the data set: Antimalarial activity as reduced parasitaemia against Plasmodium berghei NK65 infected BALB/c mice (Mus musculus) at 100 mg/kg peroral dose at 10x4hrs then 6x6hrs. The class given is functional, organism-based. Set-up: dose 100 mg/kg. The method in brief: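 Female BALB/c mice, 8-10 weeks old, infected ip with 2 × 10^7 infected erythrocytes 24 h before dosing; ≥0.1% parasitemia verified. Oral gavage in 0.5% CMC/0.4% Tween-80/0.5% benzyl alcohol every 4 h × 10 doses, then every 6 h × 6 doses (n = 6 per group), against vehicle controls. Parasitemia counted daily by light microscopy of Wright-Giemsa stained thin tail-blood smears.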

Data set [15] in a line: Plasma concentration in Swiss mouse at 50 mg/kg, po administered as single dose for 240 mins. Type of data set: ADME, organism-based. Set-up: dose 50 mg/kg, route oral. The note with it: read-out: C0. The gist of the method:
as §1

As usually defined, the half-life is the time needed for the level to fall by half in the phase considered.

SMILES strings stand for the structures. Calls of active or inactive are those of the source.

Take `Cc1cc(Nc2ccc(C(F)(F)F)cc2)n2ncnc2n1`: the concentration at 16 h in [1] turned out to be 1 µM. Further, the Activity entry in [2] was “Non-toxic”; in data set [4] it was 71%; in data set [7], “Non-toxic”; in [9], 95%; in data set [11], “Non-toxic”; in data set [12], “Non-toxic”. In [3], this molecule gave a half-life of 3 h. Also, the concentration in data set [5] worked out at 27.6 µM; in [6] it was 7.9 µM. The t1/2 in data set [8] worked out at 3.83 h. Also, the CL in data set [10] came out at 7.5 µL/min/mg.

`Cc1cc(Nc2ccc3cc4ccccc4cc3c2)n2ncnc2n1`: in [5], the concentration was 2 µM. In addition, in data set [13], the Activity entry is “Non-toxic”. In data set [8], this molecule returned a t1/2 of 0.717 h. This molecule yielded a CL in data set [10] of 37 µL/min/mg. In data set [14], the result was inactive. In data set [15], the concentration at 4 h stood at 1 µM.

The values above are taken from ChEMBL document CHEMBL1153392, “Identification of a metabolically stable triazolopyrimidine-based dihydroorotate dehydrogenase inhibitor with antimalarial activity in mice” (J Med Chem, 2009).
